Assay results taken from article PMC10968941 (International Journal of Nanomedicine, 2024).

Tests used:
[1] = molecular target: pepsin from porcine stomach mucosa (Sus scrofa, UniProt P00791); experiment: Stability test in simulated gastric fluid; type: in vitro ADME; settings: 37°C; for Degradation in simulated gastric fluid with pepsin: up to 120 min
In short: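 Simulated gastric fluid: 200 mg NaCl and 64 mg porcine pepsin in 100 mL water plus 0.7 mL HCl, pH 1.2. Peptide (10 mg/mL in 0.1 M ammonium bicarbonate, 0.1 mL) mixed with 0.9 mL SGF at 37°C. Sampled at 0, 5, 15, 30, 60 and 120 min; quenched with 0.2 M NaOH; analysed by RP-HPLC. PEG 200, 400, 1000 or 4000 tested at 0%, 20% and 40% in SGF.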

Caco-2 cells = experiment: Caco-2 permeability assay; type: in vitro ADME, human; settings: Caco-2 Transwell, apical to basolateral, RP-HPLC
In short: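 Caco-2 cells seeded at 1 × 10^5 cells/well on 0.4 µm Transwell membranes and grown to a monolayer checked by TEER. Medium replaced with HBSS before dosing.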

Chain of pepsin from porcine stomach mucosa (P00791 60-385): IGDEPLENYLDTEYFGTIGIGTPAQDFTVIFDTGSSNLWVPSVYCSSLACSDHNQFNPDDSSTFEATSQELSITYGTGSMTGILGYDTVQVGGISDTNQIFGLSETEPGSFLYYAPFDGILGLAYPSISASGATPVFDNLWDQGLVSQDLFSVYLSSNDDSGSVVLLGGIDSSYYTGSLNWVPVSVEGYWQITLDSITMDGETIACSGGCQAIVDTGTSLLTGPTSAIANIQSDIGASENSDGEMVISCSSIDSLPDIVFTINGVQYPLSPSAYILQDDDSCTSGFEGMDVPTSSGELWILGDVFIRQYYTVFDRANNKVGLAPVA

## CCCCCCCCCCCCCCCC(=O)N[C@@H](CCC(=O)NCCCC[C@H](NC(=O)[C@H](C)NC(=O)[C@H](C)NC(=O)[C@H](CCC(N)=O)NC(=O)CNC(=O)[C@H](CCC(=O)O)NC(=O)[C@H](CC(C)C)NC(=O)[C@H](Cc1ccc(O)cc1)NC(=O)[C@H](CO)NC(=O)[C@H](CO)NC(=O)[C@@H](NC(=O)[C@H](CC(=O)O)NC(=O)[C@H](CO)NC(=O)[C@@H](NC(=O)[C@H](Cc1ccccc1)NC(=O)[C@@H](NC(=O)CNC(=O)[C@H](CCC(=O)O)NC(=O)[C@H](C)NC(=O)[C@@H](N)Cc1cnc[nH]1)[C@@H](C)O)[C@@H](C)O)C(C)C)C(=O)N[C@@H](CCC(=O)O)C(=O)N[C@@H](Cc1ccccc1)C(=O)N[C@H](C(=O)N[C@@H](C)C(=O)N[C@@H](Cc1c[nH]c2ccccc12)C(=O)N[C@@H](CC(C)C)C(=O)N[C@H](C(=O)N[C@@H](CCCNC(=N)N)C(=O)NCC(=O)N[C@@H](CCCNC(=N)N)C(=O)NCC(=O)O)C(C)C)[C@@H](C)CC)C(=O)O [LG, liraglutide]
[1]; SGF pH 1.2 with pepsin
  Degradation in simulated gastric fluid with pepsin: rapid degradation
[1]; SGF pH 1.2 with pepsin, listed as free LG
  Degradation in simulated gastric fluid with pepsin: fully degraded
[1]; SGF pH 1.2 without pepsin
  Degradation in simulated gastric fluid in the absence of pepsin: degradation was not observed
[1]; formulation containing PEG 1000, SGF pH 1.2 with pepsin
  Time to entire degradation in simulated gastric fluid, LG with PEG 1000: ≤ 60 min
[1]; formulation containing PEG 4000, SGF pH 1.2 with pepsin
  Time to entire degradation in simulated gastric fluid, LG with PEG 4000: ≤ 60 min
Caco-2 cells
  LG at the basolateral side after 2 h treatment: undetected
